Test results from ChEMBL document CHEMBL1140875, “DNA photocleavage by porphyrin-polyamine conjugates” (Bioorg Med Chem, 2009).
Activity calls are given as the source filed them. The calls are words filed in the database; no cut-off is given here.

How the values were obtained:
[1] = Photostability assessed as residual absorbance at 2.5 mW/cm2 irradiation for 15 mins; assay type: physicochemical; details: read-out: Stability
[2] = Photostability assessed as residual absorbance at 2.5 mW/cm2 irradiation for 30 mins; assay type: physicochemical; details: read-out: Stability
[3] = Photostability assessed as residual absorbance at 2.5 mW/cm2 irradiation for 45 mins; assay type: physicochemical; details: read-out: Stability
[4] = Photostability assessed as residual absorbance at 2.5 mW/cm2 irradiation for 60 mins; assay type: physicochemical; details: read-out: Stability
[5] = Induction of singlet oxygen production at 1 uM after irradiation at 10 mW/cm2 in presence of 1,3-diphenylisobenzofuran; assay type: physicochemical
Outline: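 Photosensitizer at 10^-6 M with DPBF at 6 × 10^-5 M in DMF/H2O (9/1). Illuminated at room temperature for 30 min with two 30 W white bulbs, 10 mW/cm2. DPBF absorbance decay read at 415 nm every 3 min.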

[6] = Lipophilicity, log P of the compound; assay type: physicochemical; details: octanol/water
Outline: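 1-Octanol/water partition at 25 °C with equal 3 mL phases and dye at 300 µM. Mixture vortexed and centrifuged. Aqueous and organic aliquots each diluted into MeOH, and dye concentration in each phase measured by absorption spectroscopy.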

[7] = test system: DNA; experiment: Binding affinity to calf thymus DNA at 4 uM in phosphate buffer of pH 7.4 by UV-vis spectroscopy; assay type: nucleic-acid assay; details: Bos taurus
Outline: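 Porphyrin held at 4 × 10^-6 M in PBS pH 7.4 and read by UV–vis at the Soret maximum. Calf thymus DNA titrated in at base-pair concentrations from 1.2 × 10^-6 to 1.2 × 10^-5 M, base pair/porphyrin ratio 0.2 to 3. Change in the Soret band followed.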

[8] = test system: Escherichia coli; experiment: Induction of DNA photocleavage activity in Escherichia coli pBR322 plasmid assessed as nicked DNA form at 10 uM by gel electrophoresis
Outline: (§1)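 Supercoiled pBR322 (0.25 µg in 10 µL) in 3 mM Tris–HCl, 0.3 mM EDTA, pH 8.0 at 25 °C, with 10 µM porphyrin. White light at 2.5 mW/cm2 from an 18 W lamp 4 cm away, for 15–120 min. Controls without porphyrin and/or without light. Products run on 0.7% non-denaturing agarose, SYBRsafe stain, transilluminator at 312 nm. Supercoiled, nicked and linear forms quantified as %.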

[9] = test system: Escherichia coli; experiment: Induction of DNA photocleavage activity in Escherichia coli pBR322 plasmid assessed as nicked DNA form at 10 uM after 15 mins irradiation at 2.5 mW/cm2 by gel electrophoresis; outline: as §1
[10] = test system: Escherichia coli; experiment: Induction of DNA photocleavage activity in Escherichia coli pBR322 plasmid assessed as nicked DNA form at 10 uM after 30 mins irradiation at 2.5 mW/cm2 by gel electrophoresis; outline: as §1
[11] = test system: Escherichia coli; experiment: Induction of DNA photocleavage activity in Escherichia coli pBR322 plasmid assessed as nicked DNA form at 10 uM after 60 mins irradiation at 2.5 mW/cm2 by gel electrophoresis; outline: as §1
[12] = test system: Escherichia coli; experiment: Induction of DNA photocleavage activity in Escherichia coli pBR322 plasmid assessed as nicked DNA form at 10 uM after 90 mins irradiation at 2.5 mW/cm2 by gel electrophoresis; outline: as §1
[13] = test system: Escherichia coli; experiment: Induction of DNA photocleavage activity in Escherichia coli pBR322 plasmid assessed as nicked DNA form at 10 uM after 120 mins irradiation at 2.5 mW/cm2 by gel electrophoresis; outline: as §1
[14] = test system: Escherichia coli; experiment: Induction of DNA photocleavage activity in Escherichia coli pBR322 plasmid assessed as linear DNA form at 10 uM after 60 mins irradiation at 2.5 mW/cm2 by gel electrophoresis; outline: as §1
[15] = test system: Escherichia coli; experiment: Induction of DNA photocleavage activity in Escherichia coli pBR322 plasmid assessed as linear DNA form at 10 uM after 90 mins irradiation at 2.5 mW/cm2 by gel electrophoresis; outline: as §1
[16] = test system: Escherichia coli; experiment: Induction of DNA photocleavage activity in Escherichia coli pBR322 plasmid assessed as linear DNA form at 10 uM after 120 mins irradiation at 2.5 mW/cm2 by gel electrophoresis; outline: as §1
[17] = test system: Escherichia coli; experiment: Induction of DNA photocleavage activity in Escherichia coli pBR322 plasmid assessed as supercoiled DNA form at 10 uM by gel electrophoresis
[18] = test system: Escherichia coli; experiment: Induction of DNA photocleavage activity in Escherichia coli pBR322 plasmid assessed as supercoiled DNA form at 10 uM after 15 mins irradiation at 2.5 mW/cm2 by gel electrophoresis; outline: as §1
[19] = test system: Escherichia coli; experiment: Induction of DNA photocleavage activity in Escherichia coli pBR322 plasmid assessed as supercoiled DNA form at 10 uM after 30 mins irradiation at 2.5 mW/cm2 by gel electrophoresis; outline: as §1
[20] = test system: Escherichia coli; experiment: Induction of DNA photocleavage activity in Escherichia coli pBR322 plasmid assessed as supercoiled DNA form at 10 uM after 60 mins irradiation at 2.5 mW/cm2 by gel electrophoresis; outline: as §1
[21] = test system: Escherichia coli; experiment: Induction of DNA photocleavage activity in Escherichia coli pBR322 plasmid assessed as supercoiled DNA form at 10 uM after 90 mins irradiation at 2.5 mW/cm2 by gel electrophoresis; outline: as §1
[22] = test system: Escherichia coli; experiment: Induction of DNA photocleavage activity in Escherichia coli pBR322 plasmid assessed as supercoiled DNA form at 10 uM after 120 mins irradiation at 2.5 mW/cm2 by gel electrophoresis; outline: as §1
[23] = test system: Escherichia coli; experiment: Induction of DNA photocleavage activity in Escherichia coli pBR322 plasmid assessed as nicked DNA form at 10 uM after 60 mins irradiation at 2.5 mW/cm2 by gel electrophoresis in presence of sodium azide
Outline: (§2)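 pBR322 (0.25 µg) in 3 mM Tris–HCl, 0.3 mM EDTA, pH 8.0 with 10 µM porphyrin, irradiated 60 min in the presence of 100 mM sodium azide (singlet oxygen quencher) or 100 mM mannitol (hydroxyl radical scavenger). Controls without porphyrin, ± irradiation, with each additive. Read-out by agarose gel electrophoresis.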

[24] = test system: Escherichia coli; experiment: Induction of DNA photocleavage activity in Escherichia coli pBR322 plasmid assessed as supercoiled DNA form at 10 uM after 60 mins irradiation at 2.5 mW/cm2 by gel electrophoresis in presence of sodium azide; outline: as §2
[25] = test system: Escherichia coli; experiment: Induction of DNA photocleavage activity in Escherichia coli pBR322 plasmid assessed as nicked DNA form at 10 uM after 60 mins irradiation at 2.5 mW/cm2 by gel electrophoresis in presence of mannitol; outline: as §2
[26] = test system: Escherichia coli; experiment: Induction of DNA photocleavage activity in Escherichia coli pBR322 plasmid assessed as supercoiled DNA form at 10 uM after 60 mins irradiation at 2.5 mW/cm2 by gel electrophoresis in presence of mannitol; outline: as §2
[27] = test system: Escherichia coli; experiment: Induction of DNA photocleavage activity in Escherichia coli pBR322 plasmid at 10 uM after irradiation for 2 hrs by gel electrophoresis

remaining at 0.25 h [1] [%] | remaining at 0.5 h [2] [%] | remaining at 0.75 h [3] [%] | remaining at 1 h [4] [%] | Activity [5] | logP [6] | Activity [7] | Activity [8] [%] | Activity [9] [%] | Activity [10] [%] | Activity [11] [%] | Activity [12] [%] | Activity [13] [%] | Activity [15] [%] | Activity [17] [%] | Activity [18] [%] | Activity [19] [%] | Activity [20] [%] | Activity [21] [%] | Activity [22] [%] | Compound | other results
100 | 99 | 99 | 98 | Active | 0.07 | – | 30 | 30 | 28 | 30 | 28 | 29 | – | 70 | 70 | 72 | 70 | 72 | 71 | Cc1cc(C)c(-c2c3nc(c(-c4ccc(C(=O)NCCCCC(=O)N(CCCN)CCCCNCCCN)cc4)c4ccc([nH]4)c(-c4c(C)cc(C)cc4C)c4nc(c(-c5ccc(C(=O)NCCCCC(=O)N(CCCN)CCCCNCCCN)cc5)c5ccc2[nH]5)C=C4)C=C3)c(C)c1 | –
100 | 99 | 98 | 97 | Active | -0.12 | Active | 36 | 54 | 64 | 78 | 84 | 90 | 4 | 78 | 46 | 36 | 22 | 12 | 5 | C=CC1=C(C)c2cc3[nH]c(cc4nc(cc5[nH]c(cc1n2)c(C)c5CCC(=O)NCCCCC(=O)N(CCCN)CCCCN)C(CCC(=O)NCCCCC(=O)N(CCCN)CCCCN)=C4C)c(C)c3C=C | Activity [16]: 4%; Activity [23]: 42%; Activity [24]: 58%; Activity [25]: 58%; Activity [26]: 42%; Activity [27]: Active
100 | 100 | 100 | 99 | Active | 0.11 | – | 27 | 27 | 25 | 28 | 29 | 22 | – | 73 | 73 | 75 | 72 | 71 | 78 | Cc1cc(C)c(-c2c3nc(c(-c4ccc(C(=O)NCCCCC(=O)N(CCCN)CCCCN)cc4)c4ccc([nH]4)c(-c4c(C)cc(C)cc4C)c4nc(c(-c5ccc(C(=O)NCCCCC(=O)N(CCCN)CCCCN)cc5)c5ccc2[nH]5)C=C4)C=C3)c(C)c1 | –

Second part, the compound before the results:

Compound | remaining at 0.25 h [1] [%] | remaining at 0.5 h [2] [%] | remaining at 0.75 h [3] [%] | remaining at 1 h [4] [%] | Activity [5] | logP [6] | Activity [7] | Activity [8] [%] | Activity [9] [%] | Activity [10] [%] | Activity [11] [%] | Activity [12] [%] | Activity [13] [%] | Activity [15] [%] | Activity [17] [%] | Activity [18] [%] | Activity [19] [%] | Activity [20] [%] | Activity [21] [%] | Activity [22] [%] | other results
NCCCCN(CCCN)C(=O)CCCCNC(=O)c1ccc(-c2c3nc(c(-c4ccc(C(=O)NCCCCC(=O)N(CCCN)CCCCN)cc4)c4ccc([nH]4)c(-c4ccc(C(=O)NCCCCC(=O)N(CCCN)CCCCN)cc4)c4nc(c(-c5ccc(C(=O)NCCCCC(=O)N(CCCN)CCCCN)cc5)c5ccc2[nH]5)C=C4)C=C3)cc1 | 100 | 99 | 98 | 97 | Active | -2.02 | Active | 16 | 28 | 36 | 39 | 50 | 51 | 7 | 84 | 72 | 64 | 59 | 43 | 39 | Activity [14]: 2%; Activity [16]: 10%
NCCCNCCCCN(CCCN)C(=O)CCCCNC(=O)c1ccc(-c2c3nc(c(-c4ccc(C(=O)NCCCCC(=O)N(CCCN)CCCCNCCCN)cc4)c4ccc([nH]4)c(-c4ccc(C(=O)NCCCCC(=O)N(CCCN)CCCCNCCCN)cc4)c4nc(c(-c5ccc(C(=O)NCCCCC(=O)N(CCCN)CCCCNCCCN)cc5)c5ccc2[nH]5)C=C4)C=C3)cc1 | 100 | 100 | 99 | 97 | Active | -2.83 | Active | 15 | 34 | 43 | 51 | 53 | 75 | 9 | 85 | 66 | 57 | 40 | 38 | 11 | Activity [14]: 8%; Activity [16]: 15%
